Source: ChEMBL document CHEMBL1212809, “Rapid behavior-based identification of neuroactive small molecules in the zebrafish” (Nat Chem Biol, 2010)
Active and inactive are the calls of the source. The calls are words filed in the database; no cut-off is given here.

Key:
[1] = Inhibition of MAO by plate-reader assay
[2] = Ratio of pargyline IC50 to compound IC50 for MAO
Danio rerio [3] = species: Danio rerio; experiment: Anxiolytic activity in zebrafish assessed as decrease in high intensity light-induced motor behavior at 10 to 100 uM by photomotor response assay; type: functional, organism-based
Method in brief: (§1)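 Embryos raised in HEPES (10 mM)-buffered E3 in the dark at 28 °C, then distributed at 28 hpf in groups of 8–10 per well of 96-well plates in E3 and held in the dark at 25 °C for chemical exposure. Light pulses were delivered while 1000 video frames were recorded at 33 fps. Motion index quartiles (Q1, Q3) in seven time periods were converted to pseudo z-scores against control wells.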

Danio rerio [4] = species: Danio rerio; experiment: Anxiolytic activity in zebrafish assessed as decrease in high intensity light-induced motor behavior at <10 uM by photomotor response assay; type: functional, organism-based; method in brief: as §1
Danio rerio [5] = species: Danio rerio; experiment: Modulation of neurological behavior in zebrafish assessed as effect on touch response by high-throughput screening; type: functional, organism-based
Method in brief: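 Zebrafish embryos were raised in E3 medium buffered with 10 mM HEPES, in the dark at 28 °C. At 28 hpf, groups of 8–10 were placed in 96-well plates, then kept dark at 25 °C during chemical treatment. After the photomotor assay, each animal was touched with a fine plastic probe and observed under a dissecting microscope. Wells were scored normal, toxic, sedative (no touch response but healthy heartbeat and circulation) or other.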

Danio rerio [6] = species: Danio rerio; experiment: Modulation of neurological behavior in zebrafish assessed as prolongation of high intensity light-induced motor response at 10 to 100 uM by photomotor response assay; type: functional, organism-based
Method in brief: (§2)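 Zebrafish embryos were raised in E3 medium buffered with 10 mM HEPES, in the dark at 28 °C. At 28 hpf, 8–10 per well went into 96-well plates, held dark at 25 °C for chemical treatment. For each well, 1000 video frames were recorded at 33 fps, with light stimuli. A motion index was computed from frame-to-frame pixel-intensity differences. Q1 and Q3 of this index over seven time periods gave fourteen pseudo z-scores versus control wells.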

Danio rerio [7] = species: Danio rerio; experiment: Modulation of neurological behavior in zebrafish assessed as prolongation of high intensity light-induced motor response at < 10 uM by photomotor response assay; type: functional, organism-based; method in brief: as §2
Danio rerio [8] = species: Danio rerio; experiment: Psychostimulant activity in zebrafish assessed as increase in high intensity light-induced motor response at 10 to 100 uM by photomotor response assay; type: functional, organism-based; method in brief: as §2
Danio rerio [9] = species: Danio rerio; experiment: Psychostimulant activity in zebrafish assessed as increase in high intensity light-induced motor response at < 10 uM by photomotor response assay; type: functional, organism-based; method in brief: as §2
Danio rerio [10] = species: Danio rerio; experiment: Modulation of neurological behavior in zebrafish assessed as robist increase in high intensity light-induced motor response at 10 to 100 uM by photomotor response assay; type: functional, organism-based; method in brief: as §1
Danio rerio [11] = species: Danio rerio; experiment: Modulation of neurological behavior in zebrafish assessed as robist increase in high intensity light-induced motor response at < 10 uM by photomotor response assay; type: functional, organism-based; method in brief: as §1
Danio rerio [12] = species: Danio rerio; experiment: Toxicity in zebrafish assessed as mortality at 100 uM; type: organism-based; conditions: in vivo
Method in brief: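 Embryos were treated in 96-well plates, 8–10 per well, then scored after the photomotor assay under a dissecting microscope. Scoring covered developmental retardation, morphological defects, heart morphology, rate and circulation, response to touch with a fine plastic probe, and overall appearance. Wells were classed as normal, toxic, sedative or other.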

[13] = Inhibition of MAO at 10 uM by plate-reader assay
Acetylcholinesterase [14] = target: T1, Acetylcholinesterase (Homo sapiens, UniProt P22303); experiment: Inhibition of AChE at 10 uM
Acetylcholinesterase [15] = target: Acetylcholinesterase (Danio rerio, UniProt Q9DDE3); experiment: Inhibition of AChE in zebrafish embryo
Acetylcholinesterase [16] = target: T1, Acetylcholinesterase; experiment: Inhibition of AChE

T1 sequence (P22303 whole entry): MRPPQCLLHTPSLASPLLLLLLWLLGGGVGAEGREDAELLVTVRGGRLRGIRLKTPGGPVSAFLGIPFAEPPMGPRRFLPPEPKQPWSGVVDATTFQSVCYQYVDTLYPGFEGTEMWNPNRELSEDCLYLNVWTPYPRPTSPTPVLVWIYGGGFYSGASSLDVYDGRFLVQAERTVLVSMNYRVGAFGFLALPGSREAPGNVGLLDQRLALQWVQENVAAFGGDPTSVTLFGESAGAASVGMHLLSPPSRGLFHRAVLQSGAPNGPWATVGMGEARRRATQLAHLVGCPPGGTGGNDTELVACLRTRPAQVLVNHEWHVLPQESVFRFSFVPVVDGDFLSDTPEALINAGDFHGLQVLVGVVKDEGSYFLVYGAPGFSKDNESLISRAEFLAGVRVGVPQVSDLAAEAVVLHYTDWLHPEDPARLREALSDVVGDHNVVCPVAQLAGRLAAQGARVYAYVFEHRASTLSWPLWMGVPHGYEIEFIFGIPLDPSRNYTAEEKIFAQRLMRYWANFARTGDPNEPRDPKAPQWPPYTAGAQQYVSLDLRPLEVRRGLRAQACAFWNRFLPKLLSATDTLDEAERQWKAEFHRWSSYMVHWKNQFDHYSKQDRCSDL
Chain of Acetylcholinesterase (Danio rerio, UniProt Q9DDE3) (Q9DDE3 whole entry): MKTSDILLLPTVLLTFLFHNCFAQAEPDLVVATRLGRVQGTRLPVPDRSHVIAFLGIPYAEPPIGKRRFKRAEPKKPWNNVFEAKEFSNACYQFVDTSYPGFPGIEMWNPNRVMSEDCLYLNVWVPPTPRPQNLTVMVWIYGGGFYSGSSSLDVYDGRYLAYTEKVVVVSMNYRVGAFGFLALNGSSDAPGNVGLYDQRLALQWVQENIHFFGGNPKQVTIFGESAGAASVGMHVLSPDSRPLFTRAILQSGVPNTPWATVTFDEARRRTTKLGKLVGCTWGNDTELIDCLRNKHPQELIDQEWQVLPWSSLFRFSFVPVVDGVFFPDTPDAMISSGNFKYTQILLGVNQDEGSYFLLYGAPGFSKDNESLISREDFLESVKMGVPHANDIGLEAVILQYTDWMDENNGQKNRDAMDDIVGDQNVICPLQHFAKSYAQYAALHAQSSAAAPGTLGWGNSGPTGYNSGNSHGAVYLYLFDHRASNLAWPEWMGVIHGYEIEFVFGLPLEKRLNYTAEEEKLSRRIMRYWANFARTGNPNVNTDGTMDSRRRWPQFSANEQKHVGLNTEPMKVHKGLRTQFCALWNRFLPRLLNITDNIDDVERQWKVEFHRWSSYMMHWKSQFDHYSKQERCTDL

CC(C)(C)OC(=O)NCC(=O)Oc1cc2oc(=O)c3c(c2cc1Cl)CCC3
IC50 [1]: 500 nM
Ratio IC50 [2]: 100

CN1C(=O)CN=C(c2ccccc2)c2cc(Cl)ccc21
inhibition (Danio rerio [3]): Active
inhibition (Danio rerio [4]): inactive
Activity (Danio rerio [5]): Active

C[n+]1ccccc1C=NO
Activity (Danio rerio [6]): Active

CN1CCc2cccc3c2[C@H]1Cc1ccc(O)c(O)c1-3
Activity (Danio rerio [6]): Active
Activity (Danio rerio [7]): inactive
Activity (Danio rerio [5]): Active

CNC[C@H](O)c1ccc(O)c(O)c1
Activity (Danio rerio [5]): Active

CC(C)NCC(O)c1ccc(O)c(O)c1 (centres undefined)
Activity (Danio rerio [8]): Active
Activity (Danio rerio [9]): inactive
Activity (Danio rerio [4]): inactive
Activity (Danio rerio [5]): Active

CC(C)(C)NCC(O)c1cc(Cl)c(N)c(Cl)c1 (centres undefined)
Activity (Danio rerio [5]): Active

CC(C)(C)OC(=O)NCCC(=O)Oc1cc2oc(=O)c3c(c2cc1Cl)CCCC3
IC50 [1]: 10000 nM
Ratio IC50 [2]: 100

O=[N+]([O-])c1ccc2nc(N3CCNCC3)ccc2c1
Activity (Danio rerio [10]): Active
Activity (Danio rerio [11]): inactive
Activity (Danio rerio [5]): Active

C[C@]12CC[C@H](O)C[C@H]1CC[C@@H]1[C@@H]2CC[C@]2(C)[C@@H](C3=CC(=O)OC3)CC[C@]12O [DIGITOXIGENIN]
Activity (Danio rerio [12]): Toxic
Activity (Danio rerio [5]): Active

CNC(=O)Oc1ccc2c(c1)[C@]1(C)CCN(C)[C@@H]1N2C
Activity (Danio rerio [5]): Active

C#CCN(C)Cc1ccccc1
Activity (Danio rerio [5]): Active

CC(C)(C)OC(=O)NCCC(=O)Oc1cc2oc(=O)c3c(c2cc1Cl)CCC3
IC50 [1]: 1000 nM
Ratio IC50 [2]: 100

O=C(CNC(=O)OCc1ccccc1)Oc1cc2oc(=O)c3c(c2cc1Cl)CCC3
inhibition [13]: 0%
Ratio IC50 [2]: 100

O=C(Oc1ccc2c3c(c(=O)oc2c1)CCCC3)c1ccccc1
Activity (Danio rerio [5]): Active

CC(=O)CC(c1ccccc1)c1c(O)c2ccccc2oc1=O (centres undefined)
Activity (Danio rerio [5]): Active
inhibition [13]: inactive

O=C1c2ccccc2-c2nc3ncnn3c(-c3ccccc3Cl)c21
Activity (Danio rerio [5]): Active
inhibition (Acetylcholinesterase [14]): inactive
IC50 (Acetylcholinesterase [15]): 500 nM

CN1[C@@H]2CC[C@H]1C[C@@H](OC(=O)C(CO)c1ccccc1)C2 (some centres undefined)
Activity (Danio rerio [6]): Active

O=C(CCCN1C(=O)c2ccccc2C1=O)N1CCCCCC1
Activity (Danio rerio [5]): Active
IC50 (Acetylcholinesterase [16]): 500 nM

Cc1cc2c(OCC(CNC(C)(C)C)OC(=O)c3ccccc3)cccc2[nH]1 (centres undefined)
Activity (Danio rerio [6]): Active

COC(=O)c1ccc(COc2cc(C)ccc2C(=O)Oc2ccc3c4c(c(=O)oc3c2)CCCC4)o1
Ratio IC50 [2]: 100
